Holding throughout (type): nucleic-acid assay
Test [1] concerns Nucleic Acid. The test can be described thus: Evaluated for thermal denaturation at pH 3.9 against poly(A)-poly(U) synthetic RNA oligonucleotide. In a few lines: (§1)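 Polymer (poly(A)·poly(U) or poly(dA)·poly(dT)) at 1.0×10^-4 M in MES buffer (0.01 M MES, 0.001 M EDTA, 0.1 M NaCl), pH set with NaOH to the listed value. Compound added to a final drug:polymer phosphate ratio of 0.3. Absorbance at 260 nm followed while heating at 0.5 °C/min in 1-cm cells. ΔTm is the Tm shift of the complex versus the free polymer.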

The test system of test [2] is Nucleic Acid. The test can be described thus: Evaluated for thermal denaturation at pH 3.9 against poly(A)-poly(dt) synthetic DNA oligonucleotide. In a few lines: as §1
The subject of test [3] is Nucleic Acid. The test can be described thus: Evaluated for thermal denaturation at pH 4.9 against poly(A)-poly(U) syntheticRNA oligonucleotide. In a few lines: as §1
Test [4] concerns Nucleic Acid. The test can be described thus: Evaluated for thermal denaturation at pH 6.3 against poly(A)-poly(U) synthetic RNA oligonucleotide. In a few lines:
as §1

Test [5] has as its system Nucleic Acid. As to the kind of experiment: Evaluated for thermal denaturation at pH 6.3 against poly(A)-poly(dt) synthetic DNA oligonucleotide. In a few lines:
as §1

The test system of test [6] is Nucleic Acid. The test can be described thus: Evaluated for thermal denaturation at pH 4.9 against poly(A)-poly(dt synthetic DNA oligonucleotide. In a few lines:
as §1

Test [7] concerns Nucleic Acid. As to the kind of experiment: Thermal denaturation at pH 4.9 against poly(A)-poly(dt) synthetic DNA oligonucleotide. A digest of the protocol:
as §1

Test [8] relates to Nucleic Acid. The test can be described thus: Thermal denaturation at pH 6.3 against poly(A)-poly(U) synthetic RNA oligonucleotide. In a few lines: as §1

Consider `C(CN1CCC(C2=NCCN2)CC1)CN1CCC(C2=NCCN2)CC1`, for which the ΔTm worked out at 28.7 in the test on Nucleic Acid [1]; 6.1 in the test with Nucleic Acid [2]; 24.5 in the test with Nucleic Acid [3]; 18.1 with Nucleic Acid [4]; 6.1 in the test with Nucleic Acid [5]; 5.6 in the test on Nucleic Acid [6].

On to `c1cnc(N2CCN(Cc3ccc(CN4CCN(c5ncccn5)CC4)cc3)CC2)nc1`, for which the ΔTm in the test on Nucleic Acid [3], in the test on Nucleic Acid [4], with Nucleic Acid [5] and with Nucleic Acid [6] was 0 each time.

Consider `c1cc(CN2CCC(N3CCCCC3)CC2)ccc1CN1CCC(N2CCCCC2)CC1`, for which the ΔTm was 17.7 in the test on Nucleic Acid [1]; 5.6 in the test with Nucleic Acid [2]; 15.4 in the test with Nucleic Acid [3]; 6.7 with Nucleic Acid [7]; 8.1 in the test with Nucleic Acid [4]; 3.5 in the test on Nucleic Acid [5].

Turning to `OCC1CCCN(CCCN2CCCC(CO)C2)C1` (centres undefined), the ΔTm in the test on Nucleic Acid [3] was determined as 0.9; with Nucleic Acid [4], 0.4; with Nucleic Acid [5], 0; in the test with Nucleic Acid [6] it was 0.

Regarding `C(CC1CCNCC1)CC1CCNCC1`, the ΔTm in the test with Nucleic Acid [3] was determined as 1.2; with Nucleic Acid [4], 0; with Nucleic Acid [5] it was 0.1; in the test on Nucleic Acid [6] it was 0.7.

As for `c1cc(CN2CCNCC2)ccc1CN1CCNCC1`, the ΔTm with Nucleic Acid [4] and in the test with Nucleic Acid [5] was 0 throughout.

Consider `c1cc(CN2CCC(C3=NCCN3)CC2)ccc1CN1CCC(C2=NCCN2)CC1`, for which the ΔTm with Nucleic Acid [1] is 23.3; in the test on Nucleic Acid [2], 8.8; in the test on Nucleic Acid [3] it was 20.7; with Nucleic Acid [4] it was 16.2; with Nucleic Acid [5], 8.7; with Nucleic Acid [6], 9.5.

As for `OCC1CCN(CCCN2CCC(CO)CC2)CC1`, the ΔTm was 0.5 in the test with Nucleic Acid [3], 0.2 in the test on Nucleic Acid [4], 0 in the test on Nucleic Acid [5] and 0.5 with Nucleic Acid [6].

`C1CCN(CCCN2CCCCC2)CC1`: the ΔTm in the test on Nucleic Acid [3], in the test with Nucleic Acid [4], in the test with Nucleic Acid [5] and in the test on Nucleic Acid [6] was 0 in each case.

For `C1CCN(C2CCN(CCCN3CCC(N4CCCCC4)CC3)CC2)CC1`, the ΔTm with Nucleic Acid [1] is 22.2; in the test with Nucleic Acid [2], 4.1; in the test with Nucleic Acid [3], 20.7; in the test with Nucleic Acid [4], 9.8; in the test with Nucleic Acid [5] it was 3.3; in the test with Nucleic Acid [6], 4.5.

With `c1cnc(N2CCN(Cc3cccc(CN4CCN(c5ncccn5)CC4)c3)CC2)nc1`, the ΔTm with Nucleic Acid [3], in the test on Nucleic Acid [4], with Nucleic Acid [5] and in the test with Nucleic Acid [6] was 0 each time.

As to `C1CCN(C2CCN(CCN3CCN(CCN4CCC(N5CCCCC5)CC4)CC3)CC2)CC1`, the ΔTm was 34.7 in the test on Nucleic Acid [1]; 10.4 in the test with Nucleic Acid [2]; 22.9 with Nucleic Acid [3]; 7.6 with Nucleic Acid [8]; 6.5 with Nucleic Acid [5]; 8.3 with Nucleic Acid [6].

As to `C1CCN(CCN2CCN(CCN3CCCCC3)CC2)CC1`, the ΔTm was found to be 0.3 in the test on Nucleic Acid [3], 0 in the test with Nucleic Acid [4], 0 in the test with Nucleic Acid [5] and 0.2 in the test on Nucleic Acid [6].

With `CN1CCN(CCCN2CCN(C)CC2)CC1`, the ΔTm was 11 with Nucleic Acid [1]; 0 in the test on Nucleic Acid [2]; 1.3 in the test on Nucleic Acid [3]; 0 in the test on Nucleic Acid [4]; 0 in the test with Nucleic Acid [5]; 0 in the test with Nucleic Acid [6].

With `OC1CCN(Cc2ccc(CN3CCC(O)CC3)cc2)CC1`, the ΔTm in the test on Nucleic Acid [4] and in the test with Nucleic Acid [5] was 0 each time.

As to `c1cc(CN2CCC(N3CCCCC3)CC2)cc(CN2CCC(N3CCCCC3)CC2)c1`, the ΔTm with Nucleic Acid [4] worked out at 8; in the test with Nucleic Acid [5] it was 3.3.

Turning to `c1cc(CN2CCN(Cc3ccc(CN4CCNCC4)cc3)CC2)ccc1CN1CCNCC1`, the ΔTm in the test on Nucleic Acid [1] came out at 29.3; with Nucleic Acid [2], 12; in the test with Nucleic Acid [3] it was 15.7; in the test with Nucleic Acid [4], 0; in the test with Nucleic Acid [5] it was 2.3; in the test with Nucleic Acid [6] it was 5.1.

In the case of `c1ccc(CN2CCN(CCCN3CCN(Cc4ccccc4)CC3)CC2)cc1`, the ΔTm with Nucleic Acid [1] was found to be 2.4; with Nucleic Acid [2], 0.2; in the test on Nucleic Acid [4], 0; in the test with Nucleic Acid [5], 0.

`N#CC1CCN(CCCN2CCC(C#N)CC2)CC1`: the ΔTm with Nucleic Acid [3], in the test on Nucleic Acid [4], in the test with Nucleic Acid [5] and in the test with Nucleic Acid [6] was 0 in each case.

These data come from ChEMBL document CHEMBL1127629, “Design and synthesis of RNA-specific groove-binding cations: implications for antiviral drug design” (J Med Chem, 1994).
